Experimental data pooled from the literature.
Protocols differ between the studies behind these lines.
MMP7: Matrilysin (MMP7, Homo sapiens, UniProt P09237)

SMILES	target	read-out	mode	method	concentration	endpoint	value
Nc1ncc(-c2nc(N3CCOCC3)nc(N3CCOCC3)n2)c(C(F)F)n1	Serine/threonine-protein kinase 17B (STK17B, Homo sapiens, UniProt O94768)	binding		competition with immobilised ligand	10 µM	remaining binding	85%
Cc1cc(=O)oc2cc(NC(=O)[C@H](CCCNC(=N)N)NC(=O)[C@H](CCCNC(=N)N)NC(=O)[C@@H](NC(=O)[C@H](CCCNC(=N)N)NC(=O)OC(C)(C)C)C(C)C)ccc12	Furin (FURIN, Homo sapiens, UniProt P09958)	enzyme activity	substrate	fluorescence		Km	44.6 µM
COc1ncccc1-c1cnn2ccc(N3CCN(C(=O)OC(C)C)CC3)nc12	Phosphatidylinositol 4-phosphate 5-kinase type-1 gamma (PIP5K1C, Homo sapiens, UniProt O60331)	binding		competition with immobilised ligand	1 µM	remaining binding	53%
CCOC(=O)c1ccc(OC(=O)CCCCCNC(=N)N)cc1	MMP7	enzyme activity	inhibitor		10 µM	inhibition	3%
O=c1ccc2ccc3occc3c2o1	Aldehyde dehydrogenase 1A1 (ALDH1A1, Homo sapiens, UniProt P00352)	enzyme activity	inhibitor	absorbance	10 µM	activity vs control	61%
N=C(N)c1ccc2cc(OC(=O)c3ccc(N=C(N)N)cc3)ccc2c1	MMP7	enzyme activity	inhibitor		10 µM	inhibition	5%
Cc1nn(C)cc1-c1nc2c(N3CCN(Cc4ccc(Cl)cc4)CC3)c(Cl)cnc2[nH]1	Serine/threonine-protein kinase 32A (STK32A, Homo sapiens, UniProt Q8WU08)	binding		competition with immobilised ligand	1 µM	remaining binding	100%
C#Cc1n[nH]c2c(-c3cn([C@@H](C)c4ccccn4)c(=O)[nH]c3=O)cc(F)cc12	Tyrosine-protein kinase receptor UFO (AXL, Homo sapiens, UniProt P30530)	enzyme activity	inhibitor		0.1 µM	inhibition	13.4%
